{"source": "ChEMBL document CHEMBL1127574", "about": "“Design and synthesis of ellipticinium salts and 1,2-dihydroellipticines with high selectivities against human CNS cancers in vitro” (1994)", "type_in_all_cases": "functional", "key": {"[1]": {"tested_on": "IGROV-1", "assay": "Tested in vitro for cytotoxicity in IGROV1 cell lines", "details": "Homo sapiens", "method_in_brief": "(§1)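 Compounds dissolved in DMSO, then diluted 500-fold into aqueous medium. The resulting aqueous solutions or suspensions were added to the cultured human tumour cell lines, and the cells were exposed for 48 h. Growth was read colorimetrically in one of two ways: a metabolic assay in which viable cells reduce a tetrazolium salt to a formazan dye, or a protein stain for total cellular protein.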"}, "[2]": {"tested_on": "NCI-H23", "assay": "Tested in vitro for cytotoxicity in NCI-H23 cell line of Non-Small Cell Lung Cancer", "details": "Homo sapiens, read-out: Log TGI (converted)", "method_in_brief": "as §1"}, "[3]": {"tested_on": "CCRF-CEM", "assay": "Tested in vitro for cytotoxicity in CCRF-CEM cell line of Leukemia", "details": "Homo sapiens, read-out: Log TGI (converted)", "method_in_brief": "as §1"}, "[4]": {"tested_on": "SF-268", "assay": "Tested in vitro for cytotoxicity in SF-268 cell line of CNS cancer", "details": "Homo sapiens, read-out: Log TGI (converted)", "method_in_brief": "as §1"}, "[5]": {"tested_on": "CAKI-1", "assay": "Tested in vitro for cytotoxicity in CAKI-1 cell lines", "details": "Homo sapiens", "method_in_brief": "as §1"}, "[6]": {"tested_on": "SF-539", "assay": "Tested in vitro for cytotoxicity in SF-539 cell line of CNS Cancer", "details": "Homo sapiens, read-out: Log TGI (converted)", "method_in_brief": "as §1"}, "[7]": {"tested_on": "UO-31", "assay": "Tested in vitro for cytotoxicity in UO-31 cell line of Renal cancer", "details": "Homo sapiens, read-out: Log TGI (converted)", "method_in_brief": "(§2)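 Compounds dissolved in DMSO and diluted 500-fold into aqueous medium; aliquots of the resulting solutions or suspensions added to cultured human tumor cells for 48 h. Growth read colorimetrically, either by tetrazolium reduction to formazan by viable cells or by protein staining of total cellular protein.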"}, "[8]": {"tested_on": "OVCAR-8", "assay": "Tested in vitro for cytotoxicity in OVCAR-8 cell line of Ovarian Cancer", "details": "Homo sapiens, read-out: Log TGI (converted)", "method_in_brief": "as §1"}, "[9]": {"tested_on": "SK-OV-3", "assay": "Tested in vitro for cytotoxicity in SK-OV-3 cell line of Ovarian Cancer", "details": "Homo sapiens, read-out: Log TGI (converted)", "method_in_brief": "as §2"}, "[10]": {"tested_on": "HL-60", "assay": "Tested in vitro for cytotoxicity in HL-60(TB) cell line of Leukemia", "details": "Homo sapiens, read-out: Log TGI (converted)", "method_in_brief": "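Compounds were dissolved in DMSO and diluted 500-fold in aqueous medium. Aliquots of the resulting solution or suspension were added to the cultured cells for 48 h. Growth was read colorimetrically, either by tetrazolium reduction to formazan in viable cells or by a total-protein stain.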"}, "[11]": {"tested_on": "OVCAR-5", "assay": "Tested in vitro for cytotoxicity in OVCAR-5 cell line of Ovarian Cancer", "details": "Homo sapiens, read-out: Log TGI (converted)", "method_in_brief": "as §1"}, "[12]": {"tested_on": "COLO 205", "assay": "Tested in vitro for cytotoxicity in COLO 205 cell line of Colon Cancer", "details": "Homo sapiens, read-out: Log TGI (converted)", "method_in_brief": "as §1"}, "[13]": {"tested_on": "Malme-3M", "assay": "Tested in vitro for cytotoxicity in MALME-3M", "details": "Homo sapiens", "method_in_brief": "as §1"}, "[14]": {"tested_on": "UACC-62", "assay": "Tested in vitro for cytotoxicity in UACC-62 cell line of Melanoma", "details": "Homo sapiens, read-out: Log TGI (converted)", "method_in_brief": "as §2"}, "[15]": {"tested_on": "SNB-19", "assay": "Tested in vitro for cytotoxicity in SNB-19 cell line of CNS Cancer", "details": "Homo sapiens, read-out: Log TGI (converted)", "method_in_brief": "(§3)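 Compound DMSO solutions diluted 500-fold into aqueous medium; the resulting solutions or suspensions were added to cultured human tumor cells for 48 h. Growth was read colorimetrically, either by tetrazolium reduction to formazan by viable cells or by a protein stain for total cellular protein.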"}, "[16]": {"tested_on": "A498", "assay": "Tested in vitro for cytotoxicity in A498 cell line of Renal cancer", "details": "Homo sapiens, read-out: Log TGI (converted)", "method_in_brief": "as §1"}, "[17]": {"tested_on": "SNB-75", "assay": "Tested in vitro for cytotoxicity in SNB-75 cell line of CNS Cancer", "details": "Homo sapiens, read-out: Log TGI (converted)", "method_in_brief": "as §2"}, "[18]": {"tested_on": "DMS-273", "assay": "Tested in vitro for cytotoxicity in DMS273 cell line of Small Cell Lung Cancer", "details": "Homo sapiens, read-out: Log TGI (converted)", "method_in_brief": "as §1"}, "[19]": {"tested_on": "OVCAR-3", "assay": "Tested in vitro for cytotoxicity in OVCAR-3 cell line of Ovarian Cancer", "details": "Homo sapiens, read-out: Log TGI (converted)", "method_in_brief": "as §3"}, "[20]": {"tested_on": "SK-MEL-28", "assay": "Tested in vitro for cytotoxicity in SK-MEL-28 cell line of Melanoma", "details": "Homo sapiens, read-out: Log TGI (converted)", "method_in_brief": "as §1"}, "[21]": {"tested_on": "U-251", "assay": "Tested in vitro for cytotoxicity in U251 cell line of CNS Cancer", "details": "Homo sapiens, read-out: Log TGI (converted)", "method_in_brief": "as §2"}, "[22]": {"tested_on": "DMS-114", "assay": "Tested in vitro for cytotoxicity in DMS114 cell lines", "details": "Homo sapiens", "method_in_brief": "as §1"}, "[23]": {"tested_on": "LOX IMVI", "assay": "Tested in vitro for cytotoxicity in LOX IMVI cell line of Melanoma", "details": "Homo sapiens, read-out: Log TGI (converted)", "method_in_brief": "as §1"}, "[24]": {"tested_on": "XF498", "assay": "Tested in vitro for cytotoxicity in XF498 cell line of CNS Cancer", "details": "Homo sapiens, read-out: Log TGI (converted)", "method_in_brief": "as §3"}, "[25]": {"tested_on": "CAKI-1", "assay": "Tested in vitro for cytotoxicity in CAKI-1 cell line of Renal cancer", "details": "Homo sapiens, read-out: Log TGI (converted)", "method_in_brief": "as §1"}, "[26]": {"tested_on": "A549", "assay": "Tested in vitro for cytotoxicity in A549/ATCC cell lines", "details": "Homo sapiens", "method_in_brief": "as §1"}, "[27]": {"tested_on": "MOLT-4", "assay": "Tested in vitro for cytotoxicity in MOLT-4 cell line of Leukemia", "details": "Homo sapiens, read-out: Log TGI (converted)", "method_in_brief": "as §1"}, "[28]": {"tested_on": "HT-29", "assay": "Tested in vitro for cytotoxicity in HT-29 cell line of Colon Cancer", "details": "Homo sapiens, read-out: Log TGI (converted)", "method_in_brief": "as §1"}, "[29]": {"tested_on": "HOP-62", "assay": "Tested in vitro for cytotoxicity in HOP-62 cell line of Non-Small Cell Lung Cancer", "details": "Homo sapiens, read-out: Log TGI (converted)", "method_in_brief": "as §1"}, "[30]": {"tested_on": "SW-620", "assay": "Tested in vitro for cytotoxicity in SW-620 cell line of Colon Cancer", "details": "Homo sapiens, read-out: Log TGI (converted)", "method_in_brief": "as §2"}, "[31]": {"tested_on": "SK-MEL-2", "assay": "Tested in vitro for cytotoxicity in SK-MEL-2 cell line of Melanoma", "details": "Homo sapiens, read-out: Log TGI (converted)", "method_in_brief": "as §1"}}}
{"smiles": "COc1ccc2[nH]c3c(C)c4cc[n+](C)cc4c(C)c3c2c1", "values": [{"measurement": "GI50", "setting": "[1]", "value": 3.62, "unit": "µM"}, {"measurement": "TGI", "setting": "[2]", "value": 10, "unit": "µM"}, {"measurement": "TGI", "setting": "[3]", "value": "> 100", "unit": "µM"}, {"measurement": "TGI", "setting": "[4]", "value": 5.01, "unit": "µM"}, {"measurement": "GI50", "setting": "[5]", "value": 48.2, "unit": "µM"}, {"measurement": "TGI", "setting": "[6]", "value": 6.31, "unit": "µM"}, {"measurement": "TGI", "setting": "[7]", "value": "> 100", "unit": "µM"}, {"measurement": "TGI", "setting": "[8]", "value": 31.6, "unit": "µM"}, {"measurement": "TGI", "setting": "[9]", "value": "> 100", "unit": "µM"}, {"measurement": "TGI", "setting": "[10]", "value": "> 100", "unit": "µM"}, {"measurement": "TGI", "setting": "[11]", "value": "> 100", "unit": "µM"}, {"measurement": "TGI", "setting": "[12]", "value": 39.8, "unit": "µM"}, {"measurement": "GI50", "setting": "[13]", "value": 5.27, "unit": "µM"}, {"measurement": "TGI", "setting": "[14]", "value": "> 100", "unit": "µM"}, {"measurement": "TGI", "setting": "[15]", "value": 10, "unit": "µM"}, {"measurement": "TGI", "setting": "[16]", "value": "> 100", "unit": "µM"}, {"measurement": "TGI", "setting": "[17]", "value": 3.16, "unit": "µM"}, {"measurement": "TGI", "setting": "[18]", "value": 63.1, "unit": "µM"}, {"measurement": "TGI", "setting": "[19]", "value": 100, "unit": "µM"}, {"measurement": "TGI", "setting": "[20]", "value": 50.1, "unit": "µM"}, {"measurement": "TGI", "setting": "[21]", "value": 5.01, "unit": "µM"}, {"measurement": "GI50", "setting": "[22]", "value": 0.811, "unit": "µM"}, {"measurement": "TGI", "setting": "[23]", "value": "> 100", "unit": "µM"}, {"measurement": "TGI", "setting": "[24]", "value": 10, "unit": "µM"}, {"measurement": "TGI", "setting": "[25]", "value": "> 100", "unit": "µM"}, {"measurement": "GI50", "setting": "[26]", "value": 1.52, "unit": "µM"}, {"measurement": "TGI", "setting": "[27]", "value": "> 100", "unit": "µM"}, {"measurement": "TGI", "setting": "[28]", "value": "> 100", "unit": "µM"}, {"measurement": "TGI", "setting": "[29]", "value": 6.31, "unit": "µM"}, {"measurement": "TGI", "setting": "[30]", "value": "> 100", "unit": "µM"}, {"measurement": "TGI", "setting": "[31]", "value": 63.1, "unit": "µM"}]}
